Experimental data: ChEMBL document CHEMBL3091291, “Synthesis and pharmacological characterization of benzenesulfonamides as dual species inhibitors of human and murine mPGES-1” (Bioorg Med Chem, 2013)
Activity calls are given as the source filed them. No cut-off for these calls is given here.

Assays:
[1] = target: T1, Prostaglandin E synthase (Homo sapiens) (UniProt O14684); test: Inhibition of mPGES-1 in human HeLa cells using PGH2 as substrate assessed as inhibition of IL-1beta/TNFalpha-stimulated PGE2 production at 5 uM preincubated for 30 mins followed by substrate addition measured after 1 min by LC-MS/MS analysis; type: cell-based
T1 sequence (whole entry): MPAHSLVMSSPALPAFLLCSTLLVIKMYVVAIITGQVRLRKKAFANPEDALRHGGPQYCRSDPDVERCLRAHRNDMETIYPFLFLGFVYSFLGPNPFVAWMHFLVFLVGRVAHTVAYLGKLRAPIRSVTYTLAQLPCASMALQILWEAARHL
Method in brief: (§1)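 Microsomal fraction from HeLa, NIH-3T3 or RAW 264.7 cells, obtained by sonication and ultracentrifugation, resuspended in 0.1 M KPi pH 7.4 with 2.5 mM reduced GSH. Protein at 0.15 mg/mL (HeLa, NIH) or 0.3 mg/mL (RAW) incubated with compound 30 min on ice. Reaction started with 20 µM PGH₂, stopped after 1 min with FeCl₂/citric acid. PGE₂ quantified by SPE and LC–MS/MS. IC50 from four-parameter logistic fit of increasing concentrations.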

[2] = target: T2, Prostaglandin G/H synthase 2 (Homo sapiens) (UniProt P35354); test: Inhibition of LPS-stimulated COX2 in human whole blood assessed as reduction in PGE2 production by measuring remaining activity at 100 uM preincubated for 15 mins followed by LPS addition measured after 24 hrs by LC-MS/MS analysis
T2 sequence (whole entry): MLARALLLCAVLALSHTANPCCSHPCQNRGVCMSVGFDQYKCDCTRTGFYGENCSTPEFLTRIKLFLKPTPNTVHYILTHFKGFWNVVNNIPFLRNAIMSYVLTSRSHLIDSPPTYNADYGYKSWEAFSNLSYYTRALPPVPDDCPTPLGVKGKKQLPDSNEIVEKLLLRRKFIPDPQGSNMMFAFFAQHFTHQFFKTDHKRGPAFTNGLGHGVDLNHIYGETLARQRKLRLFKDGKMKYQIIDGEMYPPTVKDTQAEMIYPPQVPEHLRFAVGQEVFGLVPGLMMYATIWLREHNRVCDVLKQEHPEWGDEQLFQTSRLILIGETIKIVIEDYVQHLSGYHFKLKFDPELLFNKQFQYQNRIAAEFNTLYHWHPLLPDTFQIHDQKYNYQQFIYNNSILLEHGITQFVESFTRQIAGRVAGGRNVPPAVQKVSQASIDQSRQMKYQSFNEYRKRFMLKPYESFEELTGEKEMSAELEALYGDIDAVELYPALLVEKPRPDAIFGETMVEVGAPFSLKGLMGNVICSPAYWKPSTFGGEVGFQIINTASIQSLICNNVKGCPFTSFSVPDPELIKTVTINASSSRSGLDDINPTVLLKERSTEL
Method in brief: (§2)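 Heparinized human whole blood (500 µL) mixed with compound in DMSO, with acetylsalicylic acid added to block COX-1, held 15 min at 37 °C, then stimulated with LPS in autologous plasma to induce COX-2/mPGES-1. After 24 h at 37 °C, samples chilled 5 min on ice; plasma collected, prostaglandins extracted and measured by LC–MS/MS. Remaining activity given relative to vehicle control.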

[3] = target: T2, Prostaglandin G/H synthase 2 (Homo sapiens); test: Inhibition of LPS-stimulated COX2 in human whole blood assessed as reduction in PGF2alpha production by measuring remaining activity at 100 uM preincubated for 15 mins followed by LPS addition measured after 24 hrs by LC-MS/MS analysis; method in brief: as §2
[4] = target: Prostaglandin G/H synthase 1 (Homo sapiens) (UniProt P23219); test: Inhibition of COX1 in human whole blood assessed as reduction in TXB2 production by measuring remaining activity at 100 uM after 1 hr by LC-MS/MS analysis
Prostaglandin G/H synthase 1 (Homo sapiens), sequence (P23219 whole entry): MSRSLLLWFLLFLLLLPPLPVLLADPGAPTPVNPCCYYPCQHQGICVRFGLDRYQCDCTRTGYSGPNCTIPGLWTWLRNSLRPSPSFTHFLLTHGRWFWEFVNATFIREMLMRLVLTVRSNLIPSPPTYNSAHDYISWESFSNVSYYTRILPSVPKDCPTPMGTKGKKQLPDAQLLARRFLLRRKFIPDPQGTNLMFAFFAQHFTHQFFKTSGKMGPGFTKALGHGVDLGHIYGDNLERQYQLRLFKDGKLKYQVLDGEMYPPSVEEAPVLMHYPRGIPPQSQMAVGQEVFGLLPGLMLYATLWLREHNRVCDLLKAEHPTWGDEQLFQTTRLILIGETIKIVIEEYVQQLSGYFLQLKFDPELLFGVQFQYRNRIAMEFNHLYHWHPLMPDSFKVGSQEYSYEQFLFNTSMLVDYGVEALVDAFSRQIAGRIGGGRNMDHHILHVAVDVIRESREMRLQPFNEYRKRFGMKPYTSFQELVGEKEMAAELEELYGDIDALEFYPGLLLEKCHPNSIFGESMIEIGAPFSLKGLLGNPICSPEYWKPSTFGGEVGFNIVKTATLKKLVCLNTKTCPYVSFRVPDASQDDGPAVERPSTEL

[5] = target: Prostaglandin G/H synthase 1 (Homo sapiens) (UniProt P23219); test: Inhibition of COX1 in human whole blood assessed as reduction in PGD2 production by measuring remaining activity at 100 uM after 1 hr by LC-MS/MS analysis
[6] = target: T1, Prostaglandin E synthase (Homo sapiens); test: Inhibition of mPGES-1 in human HeLa cells using PGH2 as substrate assessed as inhibition of IL-1beta/TNFalpha-stimulated PGE2 production at 100 uM after 24 hrs by LC-MS/MS analysis; type: cell-based
Method in brief: (§3)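 HeLa cells (2 × 10⁴ per well) grown 24 h at 37 °C, then given fresh medium with 1 ng/mL IL-1b + 5 ng/mL TNFa (or PBS for unstimulated control) plus compound (1, 10 or 100 µM) or DMSO for 24 h at 37 °C. Supernatant mixed with H₃PO₄, EDTA and deuterated internal standards; PGE₂ measured by SPE and LC–MS/MS.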

[7] = target: T3, Polyunsaturated fatty acid 5-lipoxygenase (Homo sapiens) (UniProt P09917); test: Inhibition of calcium ionophore (A23187)-stimulated human 5-LO assessed as reduction of LTB4 production by measuring remaining activity at 100 uM preincubated for 15 mins followed by calcium ionophore (A23187) addition measured after 15 mins by LC-MS/MS analysis
T3 sequence (whole entry): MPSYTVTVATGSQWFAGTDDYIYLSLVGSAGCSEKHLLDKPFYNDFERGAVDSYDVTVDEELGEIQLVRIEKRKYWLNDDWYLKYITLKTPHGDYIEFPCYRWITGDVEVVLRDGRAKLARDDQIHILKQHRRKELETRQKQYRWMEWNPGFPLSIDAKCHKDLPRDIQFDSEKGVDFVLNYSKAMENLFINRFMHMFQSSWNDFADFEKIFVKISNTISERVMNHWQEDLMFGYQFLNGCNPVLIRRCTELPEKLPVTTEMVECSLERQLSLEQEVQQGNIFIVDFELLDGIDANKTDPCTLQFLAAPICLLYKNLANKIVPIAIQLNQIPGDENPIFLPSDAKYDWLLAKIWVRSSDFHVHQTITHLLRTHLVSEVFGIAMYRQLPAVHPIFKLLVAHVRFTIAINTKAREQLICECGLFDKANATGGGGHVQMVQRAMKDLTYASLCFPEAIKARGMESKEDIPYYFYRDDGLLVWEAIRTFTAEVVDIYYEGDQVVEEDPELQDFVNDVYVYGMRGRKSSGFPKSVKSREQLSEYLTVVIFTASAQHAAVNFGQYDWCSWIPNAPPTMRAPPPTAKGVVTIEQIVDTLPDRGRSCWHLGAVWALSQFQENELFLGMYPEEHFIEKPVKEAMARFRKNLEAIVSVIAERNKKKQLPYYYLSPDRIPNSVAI
Method in brief: (§4)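 Heparinized human whole blood (500 µL) preincubated with compound 15 min at 37 °C, then stimulated with 20 µM calcium ionophore A23187 in autologous plasma for 15 min at 37 °C. Plasma spiked with deuterated LTB₄ and HETE internal standards, extracted into ethyl acetate, analysed by LC–MS/MS. Inhibition scored when a level fell by 33% or more versus control.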

[8] = target: T3, Polyunsaturated fatty acid 5-lipoxygenase (Homo sapiens); test: Inhibition of calcium ionophore (A23187)-stimulated human 5-LO assessed as reduction of 5(S)-HETE production by measuring remaining activity at 100 uM preincubated for 15 mins followed by calcium ionophore (A23187) addition measured after 15 mins by LC-MS/MS analysis; method in brief: as §4
[9] = target: T1, Prostaglandin E synthase (Homo sapiens); test: Inhibition of mPGES-1 in human HeLa cells using PGH2 as substrate assessed as inhibition of IL-1beta/TNFalpha-stimulated PGE2 production at 1 to 10 uM after 24 hrs by LC-MS/MS analysis; type: cell-based; method in brief: as §3
HeLa = test: Cytotoxicity against IL-1beta/TNFalpha-stimulated human HeLa cells assessed as cell viability up to 10 uM after 24 hrs by WST-1 assay; type: cell-based
Method in brief: (§5)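 HeLa cells seeded at 3 × 10³ per well in medium with 10% FCS, grown 24 h at 37 °C, then stimulated with IL-1b (1 ng/mL) + TNFa (5 ng/mL) and treated at the same time with compound (1, 10, 100 µM) or DMSO for 24 h. WST-1 reagent then added for 90–150 min; absorbance read at 450 nm against 620 nm reference.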

[10] = Cytotoxicity against IL-1beta/TNFalpha-stimulated human HeLa cells assessed as cell viability at 100 uM after 24 hrs by WST-1 assay; type: cell-based; settings: IL-1beta/TNFalpha-stimulated HeLa cells, read-out: Activity; method in brief: as §5
Prostaglandin E synthase = target: T4, Prostaglandin E synthase (Homo sapiens, UniProt O14684); test: Inhibition of mPGES-1 in human HeLa cells using PGH2 as substrate assessed as inhibition of IL-1beta/TNFalpha-stimulated PGE2 production preincubated for 30 mins followed by substrate addition measured after 1 min by LC-MS/MS analysis; type: cell-based; method in brief: as §1
T4 sequence (O14684 whole entry): T1 sequence (whole entry)

[11] = target: T5, Prostaglandin E synthase (Mus musculus) (UniProt Q9JM51); test: Inhibition of mPGES-1 in mouse RAW264.7 cells using PGH2 as substrate assessed as inhibition of LPS-stimulated PGE2 production at 5 uM preincubated for 30 mins followed by substrate addition measured after 1 min by LC-MS/MS analysis; type: cell-based; method in brief: as §1
T5 sequence (whole entry): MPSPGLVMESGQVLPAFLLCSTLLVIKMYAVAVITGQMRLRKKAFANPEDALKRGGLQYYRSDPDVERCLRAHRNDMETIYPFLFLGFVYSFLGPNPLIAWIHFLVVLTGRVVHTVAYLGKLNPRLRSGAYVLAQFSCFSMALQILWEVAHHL

[12] = target: T5, Prostaglandin E synthase (Mus musculus); test: Inhibition of mPGES-1 in Swiss mouse NIH/3T3 cells using PGH2 as substrate assessed as inhibition of IL-1beta/TNFalpha-stimulated PGE2 production at 5 uM preincubated for 30 mins followed by substrate addition measured after 1 min by LC-MS/MS analysis; type: cell-based; method in brief: as §1

`N#Cc1ccc(S(=O)(=O)N(Cc2ccccc2)Cc2ccccc2)cc1` showed an inhibition [1] of 34.1%.
With `COc1ccc(CN(Cc2ccoc2)S(=O)(=O)c2ccc(C(=O)O)cc2)cc1` the inhibition [1] was 14.2%.
For `O=C(O)c1ccc(CN(Cc2ccccc2)Cc2ccccc2)cc1`, the inhibition [1] was 17.4%.
Work on `O=C(O)c1ccc(S(=O)(=O)N(Cc2ccccc2)c2ccccc2)cc1` yielded an inhibition [1] of 26.4%.
In the case of `O=C(O)c1ccc(S(=O)(=O)N2CCN(c3ccccc3)CC2)cc1`, the inhibition [1] is reported as 58.7%.
In the case of `O=S(=O)(c1cccc(Cl)c1)N(Cc1ccccc1)Cc1ccccc1`, the inhibition [1] is reported as 6.2%.
In the case of `O=C(O)c1ccc(S(=O)(=O)N(CCc2ccccc2)Cc2ccccc2)cc1`, the inhibition [1] is reported as 57%, the Activity [2] is reported as 83.3% and the Activity [3] is reported as 117%.
`O=C(O)c1ccc(S(=O)(=O)N(CCCc2ccccc2)Cc2ccccc2)cc1` gave an inhibition [1] of 73%, an Activity [2] of 68% and an Activity [3] of 129%.
Molecule `O=C(O)c1cccc(S(=O)(=O)N(Cc2ccccc2)Cc2ccccc2)c1` has an inhibition [1] of 35.8%.
In the case of `O=S(=O)(c1ccccc1Cl)N(Cc1ccccc1)Cc1ccccc1`, the inhibition [1] is reported as under 0%.
With `COc1ccc(CN(Cc2ccsc2)S(=O)(=O)c2ccc(C(=O)O)cc2)cc1` the inhibition [1] was 11.9%.
`N#Cc1ccc(S(=O)(=O)N(Cc2ccccc2)Cc2ccc(Oc3ccccc3)cc2)cc1` showed an inhibition [1] of 1%.
With `CCCCN(Cc1ccccc1)S(=O)(=O)c1ccc(C(=O)O)cc1` the Activity [4] was 97.8%, the Activity [5] was 73.4% and the inhibition [6] was “Active”. For the same molecule, the inhibition [1] was 19.1%, the Activity [7] was 124% and the Activity [8] was 121%. For the same molecule, the Activity [2] was 62.8%, the Activity [3] was 117% and the inhibition [9] was “inactive”. The Activity (HeLa) was “Non-toxic” and the viability at 24 h, 100 µM [10] was 50%.
With `O=C(O)c1ccc(S(=O)(=O)N(Cc2ccc(Cl)cc2)CC2CCCCC2)cc1` the inhibition [1] was 48.4%.
Molecule `COc1ccc(CN(Cc2ccc(C#N)cc2)S(=O)(=O)c2ccc(C(=O)O)cc2)cc1` has an inhibition [1] of under 0%.
Work on `O=S(=O)(c1ccc(C(F)(F)F)cc1)N(Cc1ccccc1)Cc1ccccc1` yielded an inhibition [1] of 11.9%.
Molecule `O=C(O)c1ccc(S(=O)(=O)N(Cc2ccc(-c3ccccc3)cc2)CC2CCCCC2)cc1` has an inhibition [1] of 76%, an Activity [7] of 75.7% and an Activity [8] of 75.9%. For the same molecule, the Activity [2] was 69.7%, the IC50 (Prostaglandin E synthase) was 800 nM and the Activity [3] was 117%. The inhibition [11] was 44.4% and the inhibition [12] was 51.9%.
`CCN(c1ccccc1)S(=O)(=O)c1ccc(C(=O)O)cc1` showed an inhibition [1] of under 0%.
Molecule `COc1ccc(CN(Cc2nc(C)cs2)S(=O)(=O)c2ccc(C(=O)O)cc2)cc1` has an inhibition [1] of 2.9%.
For `O=C(O)c1ccc(S(=O)(=O)N(Cc2ccc(Oc3ccccc3)cc2)CC2CCCCC2)cc1`, the inhibition [1] was 79.2%.
Work on `CCN(Cc1ccccc1)S(=O)(=O)c1ccc(C(=O)O)cc1` yielded an inhibition [1] of under 0%.
Molecule `CCCCN(c1ccccc1)S(=O)(=O)c1ccc(C(=O)O)cc1` has an inhibition [1] of under 0%.
For `O=S(=O)(c1ccc(Cl)cc1)N(Cc1ccccc1)Cc1ccccc1`, the inhibition [1] was under 0%.
Work on `COc1ccc(CN(Cc2cccc(C#N)c2)S(=O)(=O)c2ccc(C(=O)O)cc2)cc1` yielded an inhibition [1] of 6%.
For `O=C(O)c1ccc(S(=O)(=O)N(Cc2ccccc2)Cc2ccccc2)cc1`, the inhibition [1] was 51.4%.
In the case of `Cc1ccc(-c2cc(C(F)(F)F)nn2-c2ccc(S(N)(=O)=O)cc2)cc1` [CELECOXIB], the inhibition [6] is reported as “Active”, the inhibition [9] is reported as “inactive” and the Activity (HeLa) is reported as “Non-toxic”. The viability at 24 h, 100 µM [10] was 50%.
`O=S(=O)(c1ccc(F)cc1)N(Cc1ccccc1)Cc1ccccc1` gave an inhibition [1] of under 0%.
